Key:
[1] = test system: Canis familiaris; experiment: Ex vivo TXA2 ([…]) antagonist activity was determined for U-46,619 induced aggregation (dose ratio) after 2 hr of oral dosing (1 mg/kg) in the dog; type: functional, Canis lupus familiaris
In short: (§1)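 Dogs (n = 4) dosed orally, blood sampled at 2, 5, 8 and 24 h. Platelet-rich plasma aggregated with U46619 plus a predetermined threshold ADP concentration (about 0.4–1.2 × 10^-6 M), compared before vs after dosing to give a U46619 dose ratio. ">" marks the maximum achievable ratio at top U46619 (1 × 10^-4 M).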

[2] = test system: Canis familiaris; experiment: Ex vivo TXA2 ([…]) antagonist activity was determined for U-46,619 induced aggregation (dose ratio) after 2 hr of oral dosing (10 mg/kg) in the dog; type: functional, Canis lupus familiaris; in short: as §1
[3] = test system: Rattus norvegicus; experiment: Ex vivo TXA2 ([…]) antagonist activity was determined for U-46,619 induced aggregation (dose ratio) after 1 hr of oral dosing (10 mg/kg) in the rat; type: functional
In short: (§2)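 Conscious rats (n = 6) dosed by oral gavage, then anesthetized and bled from the abdominal aorta at 1, 3 or 5 h. Platelet-rich plasma aggregated with U46619 before and after dosing to give a U46619 dose ratio. ">" values mark the maximum dose ratio achievable at the top U46619 concentration (1 × 10^-4 M).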

[4] = test system: Rattus norvegicus; experiment: Ex vivo TXA2 ([…]) antagonist activity was determined for U-46,619 induced aggregation (dose ratio) after 3 hr of oral dosing (10 mg/kg) in the rat; type: functional; in short: as §2
[5] = test system: Rattus norvegicus; experiment: Ex vivo […] (TXA2 synthase) inhibitory activity after 3 hr of oral dosing (3 mg/kg) in the rat; type: functional
In short: (§3)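 Rats (n = 6) gavaged, anesthetized, aortic blood taken at 1, 3 or 5 h after dosing. A blood aliquot was challenged with collagen and TXB2 measured by radioimmunoassay; expressed as % inhibition of TXA2 synthase (±SEM).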

[6] = test system: Rattus norvegicus; experiment: Ex vivo TXA2 ([…]) antagonist activity was determined for U-46,619 induced aggregation (dose ratio) after 1 hr of oral dosing (5 mg/kg) in the rat; type: functional; in short: as §2
[7] = test system: Rattus norvegicus; experiment: Ex vivo […] (TXA2 synthase) inhibitory activity after 3 hr of oral dosing (5 mg/kg) in the rat; type: functional
In short: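 Conscious rats (n = 6) were gavaged with compound, then anesthetized, and blood was drawn from the abdominal aorta at 1, 3 and 5 h after dosing. A blood aliquot was stimulated with collagen and the TXB2 formed was measured by radioimmunoassay. Results are expressed as % inhibition of TXA2 synthase activity (±SEM).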

[8] = test system: Rattus norvegicus; experiment: Ex vivo […] (TXA2 synthase) inhibitory activity after 5 hr of oral dosing (3 mg/kg) in the rat; type: functional; in short: as §3
[9] = test system: Rattus norvegicus; experiment: Ex vivo […] (TXA2 synthase) inhibitory activity after 1 hr of oral dosing (3 mg/kg) in the rat; type: functional; in short: as §3
[10] = test system: Rattus norvegicus; experiment: Ex vivo TXA2 ([…]) antagonist activity was determined for U-46,619 induced aggregation (dose ratio) after 5 hr of oral dosing (10 mg/kg) in the rat; type: functional; in short: as §2
[11] = test system: Canis familiaris; experiment: Ex vivo TXA2 ([…]) antagonist activity was determined for U-46,619 induced aggregation (dose ratio) after 24 hr of oral dosing (1 mg/kg) in the dog; type: functional, Canis lupus familiaris; in short: as §1
[12] = test system: Rattus norvegicus; experiment: Ex vivo TXA2 ([…]) antagonist activity was determined for U-46,619 induced aggregation (dose ratio) after 3 hr of oral dosing (1 mg/kg) in the rat; type: functional; in short: as §2
[13] = test system: Canis familiaris; experiment: Ex vivo TXA2 ([…]) antagonist activity was determined for U-46,619 induced aggregation (dose ratio) after 5 hr of oral dosing (10 mg/kg) in the dog; type: functional, Canis lupus familiaris; in short: as §1
[14] = test system: Canis familiaris; experiment: Ex vivo TXA2 ([…]) antagonist activity was determined for U-46,619 induced aggregation (dose ratio) after 24 hr of oral dosing (10 mg/kg) in the dog; type: functional, Canis lupus familiaris; in short: as §1
[15] = test system: Canis familiaris; experiment: Ex vivo TXA2 ([…]) antagonist activity was determined for U-46,619 induced aggregation (dose ratio) after 2 hr of oral dosing (3 mg/kg) in the dog; type: functional, Canis lupus familiaris; in short: as §1
[16] = target: T1, Prostacyclin synthase (Homo sapiens, UniProt Q16647); experiment: In vitro inhibition of Prostaglandin I2 synthase in cultured human endothelial cells
T1 sequence (Q16647 whole entry): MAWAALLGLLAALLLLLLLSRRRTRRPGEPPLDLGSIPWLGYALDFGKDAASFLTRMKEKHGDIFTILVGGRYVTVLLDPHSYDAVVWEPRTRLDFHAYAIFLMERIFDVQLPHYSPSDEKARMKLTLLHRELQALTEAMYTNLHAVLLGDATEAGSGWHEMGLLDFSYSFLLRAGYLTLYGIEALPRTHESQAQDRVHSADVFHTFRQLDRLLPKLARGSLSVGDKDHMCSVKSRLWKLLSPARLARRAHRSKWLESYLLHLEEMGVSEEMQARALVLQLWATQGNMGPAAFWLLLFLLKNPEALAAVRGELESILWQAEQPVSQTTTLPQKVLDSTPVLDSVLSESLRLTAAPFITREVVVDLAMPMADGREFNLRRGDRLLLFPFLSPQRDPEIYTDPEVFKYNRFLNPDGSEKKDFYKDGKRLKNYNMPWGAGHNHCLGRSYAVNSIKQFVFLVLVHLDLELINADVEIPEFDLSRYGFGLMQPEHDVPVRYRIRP

[17] = test system: Rattus norvegicus; experiment: Ex vivo TXA2 ([…]) antagonist activity was determined for U-46,619 induced aggregation (dose ratio) after 1 hr of oral dosing (1 mg/kg) in the rat; type: functional; in short: as §2
[18] = test system: Rattus norvegicus; experiment: Ex vivo TXA2 ([…]) antagonist activity was determined for U-46,619 induced aggregation (dose ratio) after 5 hr of oral dosing (1 mg/kg) in the rat; type: functional; in short: as §2
[19] = test system: Canis familiaris; experiment: Ex vivo TXA2 ([…]) antagonist activity was determined for U-46,619 induced aggregation (dose ratio) after 8 hr of oral dosing (10 mg/kg) in the dog; type: functional, Canis lupus familiaris; in short: as §1
[20] = test system: Rattus norvegicus; experiment: Ex vivo […] (TXA2 synthase) inhibitory activity after 1 hr of oral dosing (10 mg/kg) in the rat; type: functional; in short: as §3
[21] = test system: Canis familiaris; experiment: Ex vivo TXA2 ([…]) antagonist activity was determined for U-46,619 induced aggregation (dose ratio) after 5 hr of oral dosing (1 mg/kg) in the dog; type: functional, Canis lupus familiaris; in short: as §1
[22] = test system: Rattus norvegicus; experiment: Ex vivo […] (TXA2 synthase) inhibitory activity after 1 hr of oral dosing (1 mg/kg) in the rat; type: functional; in short: as §3
[23] = test system: Canis familiaris; experiment: Ex vivo TXA2 ([…]) antagonist activity was determined for U-46,619 induced aggregation (dose ratio) after 5 hr of oral dosing (3 mg/kg) in the dog; type: functional, Canis lupus familiaris; in short: as §1
[24] = test system: Canis familiaris; experiment: Ex vivo TXA2 ([…]) antagonist activity was determined for U-46,619 induced aggregation (dose ratio) after 8 hr of oral dosing (3 mg/kg) in the dog; type: functional, Canis lupus familiaris; in short: as §1
[25] = test system: Canis familiaris; experiment: Ex vivo TXA2 ([…]) antagonist activity was determined for U-46,619 induced aggregation (dose ratio) after 8 hr of oral dosing (1 mg/kg) in the dog; type: functional, Canis lupus familiaris; in short: as §1
[26] = test system: Rattus norvegicus; experiment: Ex vivo […] (TXA2 synthase) inhibitory activity after 3 hr of oral dosing (10 mg/kg) in the rat; type: functional; in short: as §3

With `Cc1ccc(OC(C)(C)C2OCC(C/C=C\CCC(=O)O)C(c3cccnc3)O2)c([N+](=O)[O-])c1` (stereo in doubt; 7x) the Antagonist activity [1] was >506, the Antagonist activity [2] was >522 and the Antagonist activity [3] was >113. For the same compound, the Antagonist activity [4] was >71, the Inhibition [5] was 82.5% and the Antagonist activity [6] was >60. It also gave an Inhibition [7] of 89.2%, an Inhibition [8] of 68.3% and an Inhibition [9] of 90.8%. The Antagonist activity [10] was >92, the Antagonist activity [11] was >1.4 and the Antagonist activity [12] was >27. The Antagonist activity [13] was >522, the Antagonist activity [14] was >522 and the Antagonist activity [15] was >321. The IC50 [16] was 28 µM, the Antagonist activity [17] was >21 and the Antagonist activity [18] was >9. The Antagonist activity [19] was >522, the Inhibition [20] was 95.6% and the Antagonist activity [21] was >506. For the same compound, the Inhibition [22] was 61.8%, the Antagonist activity [23] was >321 and the Antagonist activity [24] was >321. The Antagonist activity [25] was >506 and the Inhibition [26] was 93.9%.

Reference: ChEMBL document CHEMBL1128245, “Dual-acting thromboxane receptor antagonist/synthase inhibitors: synthesis and biological properties of [2-substituted-4-(3-pyridyl)-1,3-dioxan-5-yl] alkenoic acids” (J Med Chem, 1995)
